Assay results published in ChEMBL document CHEMBL4118249, “Discovery and Identification of Small Molecules as Methuosis Inducers with in Vivo Antitumor Activities” (J Med Chem, 2018).
Active and inactive are the calls of the source. No cut-off for these calls is given here.

What was measured:
MDA-MB-231 [1] = test: Induction of methuosis in human MDA-MB-231 cells assessed as increase in vacuole formation at 1 uM after 24 hrs by phase contrast microscopic analysis relative to control; assay type: functional
MDA-MB-231 [2] = test: Induction of methuosis in human MDA-MB-231 cells assessed as increase in vacuole formation at 10 uM after 24 hrs by phase contrast microscopic analysis relative to control; assay type: functional
MDA-MB-231 [3] = test: Antiproliferative activity against human MDA-MB-231 cells at 2 uM after 48 hrs in presence of autophagy inhibitor 3-MA by MTS assay; assay type: functional, cell-based
Outline: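 MDA-MB-231 given DMSO, 1 mM 3-MA, 2 µM compound, or the combination for 48 h; viability by MTS, means ± SD of triplicate samples.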

MDA-MB-231 [4] = test: Induction of endoplasmic reticulum originated vacuolization in human MDA-MB-231 cells at 2 uM after 12 hrs by ER-tracker staining based phase contrast fluorescent microscopic analysis; assay type: functional, cell-based
Outline: (§1)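 MDA-MB-231 attached overnight on glass-bottom dishes, treated with DMSO or 2 µM for 12 h, then loaded with ER-tracker or Mito-tracker Red; phase-contrast and confocal fluorescence imaging.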

MDA-MB-231 [5] = test: Induction of methuosis in human MDA-MB-231 cells assessed as increase in vacuole formation at 2 uM after 24 hrs in presence of autophagy inhibitor 3-MA by optical microscopic analysis; assay type: functional, cell-based
Outline: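 Optical microscopy of MDA-MB-231 after 24 h with DMSO, 1 mM 3-MA, 2 µM compound, or both.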

MDA-MB-231 [6] = test: Induction of methuosis in human MDA-MB-231 cells assessed as macropinocytosis at 2 uM after 12 hrs by lucifer yellow CH staining based phase contrast fluorescent microscopic analysis; assay type: functional, cell-based
Outline: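 MDA-MB-231 incubated with 2 µM compound and Lucifer yellow together for 12 h, PBS-washed, imaged by phase contrast and confocal fluorescence.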

MDA-MB-231 [7] = test: Induction of methuosis in human MDA-MB-231 cells assessed as increase in vacuole formation at 2 uM after 12 to 24 hrs by optical microscopic analysis; assay type: functional, cell-based
Outline: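 MDA-MB-231 treated with 2 µM and inspected by optical microscopy at successive times (12, 24, 48 h) for vesicle accumulation and vacuole fusion.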

MDA-MB-231 [8] = test: Induction of methuosis in human MDA-MB-231 cells assessed as late endosomal marker Rab7 on vacuole membranes at 2 uM after 12 hrs by anti-Rab7 staining based immunofluorescent microscopic analysis
MDA-MB-231 [9] = test: Antiproliferative activity against human MDA-MB-231 cells at 2 uM after 48 hrs in presence of pan-caspase inhibitor Z-VAD-FMK by MTS assay; assay type: functional, cell-based
Outline: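 Cells pretreated 1 h with 100 µM Z-VAD-FMK, then 2 µM compound (0.1 µM staurosporine as comparator) alone or combined for 48 h; MTS viability, means ± SD of triplicates.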

MDA-MB-231 [10] = test: Induction of apoptosis in human MDA-MB-231 cells assessed as PARP cleavage at 0.5 to 4 uM after 24 hrs by Western blot analysis; assay type: functional, cell-based
Outline: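 MDA-MB-231 treated 24 h with DMSO, graded compound concentrations or staurosporine; lysed, equal protein separated by 10–15% SDS-PAGE, PVDF transfer, probed for PARP and cleaved PARP, ECL detection.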

MDA-MB-231 [11] = test: Induction of methuosis in human MDA-MB-231 cells assessed as macropinocytosis at 2 uM after 12 hrs by lyso-tracker red staining based phase contrast fluorescent microscopic analysis; assay type: functional, cell-based
Outline: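 MDA-MB-231 treated 2 µM for 12 h, then loaded with Lyso-tracker Red; phase-contrast and confocal fluorescence imaging.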

MDA-MB-231 [12] = test: Antitumor activity against human MDA-MB-231 cells xenografted in iv dosed Balb/c nude mouse assessed as tumor growth inhibition administered once daily for 13 days measured 6 hrs post last dose; assay type: functional, organism-based
Outline: (§2)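 Female BALB/c nude mice (4–6 weeks) injected subcutaneously with 5×10^6 MDA-MB-231 cells; at ~100 mm3 (length×width²×0.5) randomized (n = 6) and dosed iv by tail vein once daily at 5 or 20 mg/kg in 10% Kolliphor HS 15 in saline, or vehicle; tumor volume and weight measured daily; tumors excised 6 h after final dose, H&E stained.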

MDA-MB-231 [13] = test: Induction of methuosis in human MDA-MB-231 cells assessed as increase in vacuole formation at 2 uM after 24 hrs in presence of necrosis inhibitor necrostatin-1 by optical microscopic analysis; assay type: functional, cell-based
Outline: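 Optical microscopy of MDA-MB-231 after 24 h with DMSO, 50 µM necrostatin-1, 2 µM compound, or both.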

MDA-MB-231 [14] = test: Induction of methuosis in human MDA-MB-231 cells assessed as increase in vacuole formation at 2 uM after 24 hrs in presence of pan-caspase inhibitor Z-VAD-FMK by optical microscopic analysis; assay type: functional, cell-based
Outline: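 Optical microscopy of MDA-MB-231 after 24 h with DMSO, 100 µM Z-VAD-FMK, 2 µM compound, or both.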

MDA-MB-231 [15] = test: Induction of endoplasmic reticulum originated vacuolization in human MDA-MB-231 cells assessed as endoplasmic reticulum swelling at 2 uM after 12 hrs by uranyl acetate or lead citrate staining based transmission electron microscopic analysis; assay type: functional, cell-based
Outline: (§3)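 MDA-MB-231 given DMSO or 2 µM for 12 h; fixed in 2.5% glutaraldehyde (0.1 M PBS pH 7.4, 4 °C, 3 h), post-fixed 1% OsO4, ethanol-dehydrated, Spurr's resin embedded; 70 nm sections stained with uranyl acetate or lead citrate, viewed by TEM for organelle swelling.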

MDA-MB-231 [16] = test: Antiproliferative activity against human MDA-MB-231 cells after 48 hrs by crystal violet staining based microscopic method; assay type: functional, cell-based
Outline: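 MDA-MB-231 seeded, cultured 12 h, medium refreshed, then exposed to 0.1% DMSO or graded compound concentrations for 48 h; fixed in 4% paraformaldehyde 15 min at room temperature, stained with crystal violet, examined by optical microscopy and quantified.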

MDA-MB-231 [17] = test: Antiproliferative activity against human MDA-MB-231 cells at 2 uM after 48 hrs in presence of necrosis inhibitor necrostatin-1 by MTS assay; assay type: functional, cell-based
Outline: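 MDA-MB-231 given DMSO, 50 µM necrostatin-1, 2 µM compound, or combinations for 48 h; viability by MTS, means ± SD of triplicate samples.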

MDA-MB-231 [18] = test: Induction of methuosis in human MDA-MB-231 cells xenografted in Balb/c nude mouse assessed as vacuole formation in tumor at 20 mg/kg, iv administered once daily for 13 days measured 6 hrs post last dose by H and E staining based light microscopic method; assay type: functional, organism-based; outline: as §2
MDA-MB-231 [19] = test: Induction of mitochondria originated vacuolization in human MDA-MB-231 cells assessed as mitochondrial swelling at 2 uM after 12 hrs by uranyl acetate or lead citrate staining based transmission electron microscopic analysis; assay type: functional, cell-based; outline: as §3
MDA-MB-231 [20] = test: Induction of mitochondria originated vacuolization in human MDA-MB-231 cells at 2 uM after 12 hrs by Mito-tracker red staining based phase contrast fluorescent microscopic analysis; assay type: functional, cell-based; outline: as §1
MDA-MB-231 [21] = test: Induction of apoptosis in human MDA-MB-231 cells assessed as caspase-3 activation at 0.5 to 4 uM after 24 hrs; assay type: functional, cell-based
Outline: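 After 24 h exposure to DMSO, graded compound concentrations or staurosporine, MDA-MB-231 cells were harvested, lysed and caspase 3 activity measured with a commercial activity kit.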

Structure (SMILES) | Activity (MDA-MB-231 [1]) [%] | Activity (MDA-MB-231 [2]) [%] | also measured
Cc1ccc(NC(=S)Nc2cccc(C(F)(F)F)c2)cc1Nc1cc(-c2cccnc2)nc2[nH]ccc12 | 1.26 | 87.3 | –
Cc1ccc(NC(=O)c2cccc(C(F)(F)F)c2)cc1Nc1cc(-c2cccc(N)c2)nc2[nH]ccc12 | 0.27 | 1.63 | –
Cc1ccc(NC(=O)c2cccc(C(F)(F)F)c2)cc1Nc1cc(-c2ccncc2)nc2[nH]ccc12 | 1.46 | 96.34 | –
Cc1ccc(C(=O)Nc2cc(C(F)(F)F)cc(C(F)(F)F)c2)cc1Nc1cc(-c2cccnc2)nc2[nH]ccc12 | 0 | 0 | –
COc1cccc(NC(=O)c2ccc(C)c(Nc3cc(-c4cccnc4)nc4[nH]ccc34)c2)c1 | 76.86 | 100 | –
Cc1ccc(NC(=O)c2cccc(C(F)(F)F)c2)cc1Nc1cc(-c2ccoc2)nc2[nH]ccc12 | 0.24 | 0 | –
Cc1ccc(NC(=O)c2cccc(C(F)(F)F)c2)cc1Nc1cc(-c2ccsc2)nc2[nH]ccc12 | 0 | 0.21 | –
O=C(Nc1cccc(C(F)(F)F)c1)c1cccc(Nc2cc(-c3cccnc3)nc3[nH]ccc23)c1 | 3.78 | 80.23 | –
Cc1ccc(C(=O)Nc2cc(CN3CCN(C)CC3)cc(C(F)(F)F)c2)cc1Nc1cc(-c2cccnc2)nc2[nH]ccc12 | 0.62 | 0 | –
Cc1ccc(NC(=O)c2cccc(C(F)(F)F)c2)cc1Nc1cc(-c2cccnc2)nc2[nH]ccc12 | – | – | Activity (MDA-MB-231 [3]): Active; Activity (MDA-MB-231 [4]): inactive; Activity (MDA-MB-231 [5]): Active; Activity (MDA-MB-231 [6]): Active; Activity (MDA-MB-231 [7]): Active; Activity (MDA-MB-231 [8]): Active; Activity (MDA-MB-231 [9]): Active; Activity (MDA-MB-231 [10]): inactive; Activity (MDA-MB-231 [11]): Active; TGI (MDA-MB-231 [12]): Dose-dependent effect; Activity (MDA-MB-231 [13]): Active; Activity (MDA-MB-231 [14]): Active; Activity (MDA-MB-231 [15]): inactive; Activity (MDA-MB-231 [16]): Dose-dependent effect; Activity (MDA-MB-231 [17]): Active; Activity (MDA-MB-231 [18]): Active; Activity (MDA-MB-231 [19]): inactive; Activity (MDA-MB-231 [20]): inactive; Activity (MDA-MB-231 [21]): inactive
Cc1ccc(C(=O)Nc2cccc(OC(F)(F)F)c2)cc1Nc1cc(-c2cccnc2)nc2[nH]ccc12 | 38.57 | 99.66 | –
Cc1cc(NC(=O)c2ccc(C)c(Nc3cc(-c4cccnc4)nc4[nH]ccc34)c2)n(C)n1 | 2.48 | 95.24 | –
